Screening results deposited in PubChem by Broad Institute.
Xi reactivation = activators of inactive X chromosome reactivation, primary screen, imaging, XiGFP fibroblasts, GFP high-content imaging, set 2; XiGFP mouse fibroblasts, % GFP-positive cells imaging, 3 d; cells co-treated with 5-aza-dC sensitizer; scaled so ellipticine positive control = 100%; activation, % at 7.58 µM; 360,000 tested, 0.055% active;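 active = mean normalized replicate activation at least 10% and every replicate at or above 10%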;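 also: 0% = median of on-plate neutral control wells and 100% = ellipticine 6 µM median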
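Material: SV40-immortalized XiGFP fibroblast cells, line 68-5-11 | Buffer or medium: DMEM containing 5-aza-dC | Dosing: One concentration, pinned | Times: 3 d treatment, 15 min room-temperature fixation | Controls: Ellipticine 6 µM positive control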
DENV2 CPE = inhibitors of DENV2 cytopathic effect, primary screen, cell-based, plate reader, single concentration | 350,000 tested, 1.7% active | CPE inhibition, % at 9.99 µM | DENV2-infected cells, cytopathic effect rescue; in the data active = CPE inhibition above about 20%, passing the limit was not always enough; tested in BHK-21 cells;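 also: 0% = median of neutral control wells and 100% = median of positive control wells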
E-sel inducer = E-selectin induction in HUVECs, primary screen, imaging, HUVEC, immunofluorescence imaging, single point; P16581; normalized: neutral wells 0, TNF-alpha wells 100; activation, % at 7.58 µM; 260,000 tested, 0.37% active; AID 686992, 2013;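 active = mean E-selectin-positive cell signal at least 10% of the positive control, reached in at least 60% of replicates, without over 20% cell loss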
Target sequence (P16581 whole entry, looked up): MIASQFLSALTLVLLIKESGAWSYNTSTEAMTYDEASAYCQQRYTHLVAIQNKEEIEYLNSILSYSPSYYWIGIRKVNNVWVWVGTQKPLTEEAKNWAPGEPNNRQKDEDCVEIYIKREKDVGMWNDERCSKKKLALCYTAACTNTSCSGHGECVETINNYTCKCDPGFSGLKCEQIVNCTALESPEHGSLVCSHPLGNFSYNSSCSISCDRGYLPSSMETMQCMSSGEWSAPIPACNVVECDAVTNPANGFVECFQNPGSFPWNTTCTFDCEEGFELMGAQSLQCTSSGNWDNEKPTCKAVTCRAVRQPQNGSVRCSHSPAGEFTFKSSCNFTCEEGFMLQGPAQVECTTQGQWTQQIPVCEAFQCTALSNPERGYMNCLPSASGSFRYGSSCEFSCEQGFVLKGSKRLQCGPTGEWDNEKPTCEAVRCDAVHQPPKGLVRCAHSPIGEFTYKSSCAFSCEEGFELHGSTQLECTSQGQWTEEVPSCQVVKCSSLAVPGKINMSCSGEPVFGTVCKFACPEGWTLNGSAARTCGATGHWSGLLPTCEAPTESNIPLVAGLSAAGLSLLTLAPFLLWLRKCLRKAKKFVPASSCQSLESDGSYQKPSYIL
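Test system: HUVEC | Signal: Immunofluorescence imaging | Read-out: Percent E-selectin-positive cells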
Statin myotox sup = suppressors of statin myotoxicity in C2C12 myotubes, primary screen, cell-based, single point, plate reader; C2C12 myotubes + simvastatin, ATP luminescence, 48 h; scaled: DMSO 0, geranylgeraniol control 100; 330,000 tested, 0.78% active; rescue of ATP level, % at 7.49 µM;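 active = mean ATP rescue above about 67%, or every replicate alone reaching that limit, limit read from the data, passing the limit was not always enough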;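 also: myotubes were challenged with 10 µM simvastatin during compound exposure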
PglD DTNB = C. jejuni PglD acetyltransferase inhibitors, primary screen, biochemical, DTNB colorimetric, single point; purified PglD enzyme, DTNB colorimetric CoA detection; inhibition, % at 12.5 µM; 360,000 tested, 0.098% active; AID 602405, 2012; in the data active = inhibition above about 16%, passing the limit was not always enough
FGF22 binding = binders of human FGF22 protein, primary screen, FGF22 synaptogenesis inhibitor project, biophysical, thermal shift, single point; recombinant FGF22 thermal shift, SYPRO orange fluorescence; percent of sucrose octasulfate shift, DMSO zero; activity (Tm shift, normalised), % at 9.99 µM; 340,000 tested, 1.5% active;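 active = mean Tm shift, scaled 0 neutral to 100 positive control, at about 1.3% or above, every replicate too, limit read from the data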
Active calls of the source: *; ? = inconclusive; / = no result given. The list is not random: actives were taken first. Their share in the collection is about 3.3%.

SMILES | Xi reactivation | DENV2 CPE | E-sel inducer | Statin myotox sup | PglD DTNB | FGF22 binding
COc1ccc(NC(=O)Nc2ccc3c(c2)C(=O)N([C@H](C)CO)C[C@@H](C)[C@H](CN(C)C(=O)Cc2ccccc2)OCCCC[C@@H](C)O3)cc1 | 0.1 | 30.0* | 0.1 | / | 0.7 | -0.4
C[C@@H]1CN([C@H](C)CO)C(=O)c2cc(NC(=O)CCCCCC(=O)Nc3ccccc3N)ccc2O[C@@H]1CN(C)C(=O)Nc1ccccc1 | -0.4 | / | -0.2 | / | / | /
Oc1ccc(Cl)cc1C=Nc1ccc2c3c(cccc13)CC2 | 30.4* | 1.9 | 23.7 | / | 2.5 | 0.1
S=C1NCN(Cc2ccccc2)CN1 | 0.0 | 6.5 | / | / | 1.7 | -0.1
C[C@H](CO)N1C[C@H](C)[C@@H](CN(C)C(=O)Nc2ccccc2)Oc2ncc(C#CC3CCCC3)cc2C1=O | -0.4 | -2.5 | 0.6 | 78.2* | -0.3 | -0.2
CCS(=O)(=O)Nc1ccc2c(c1)C(=O)N(C)C[C@H](OC)[C@@H](C)CN(C(=O)C1CCC1)[C@H](C)CO2 | -0.2 | 8.6 | -0.3 | -2.2 | 0.2 | /
Cc1ccc(-c2ccccc2[C@@H]2[C@H](C#N)N(C(=O)Cc3cccnc3)[C@H]2CO)cc1 | 0.2 | 25.6* | 0.0 | / | / | 0.2
CS(=O)(=O)N(CC(=O)Nc1ccccc1C(=O)N1CCCC1)c1cccc([N+](=O)[O-])c1 | 0.0 | -0.5 | / | / | / | 0.1
COc1ccc(S(=O)(=O)Nc2ccc3c(c2)C(=O)N([C@H](C)CO)C[C@H](C)[C@@H](CN(C)S(C)(=O)=O)OCCCC[C@H](C)O3)cc1 | -0.1 | 9.0 | 0.0 | / | -0.4 | -0.2
COc1ccc(C2CC(c3ccccc3)=NN2S(=O)(=O)c2ccccc2)c(OC)c1 (stereo not given) | 0.0 | 22.2* | -0.1 | / | / | 0.5
C[C@H](CO)N1C[C@H](C)[C@H](CN(C)Cc2ccc3c(c2)OCO3)Oc2ccc(NC(=O)c3ccncc3)cc2C1=O | 0.1 | -1.0 | 0.8 | -21.2 | -0.9 | 0.3
CCS(=O)(=O)N1CCC2(CC1)CN(S(=O)(=O)c1ccccc1)[C@H](CO)c1c2c2ccc(OC)cc2n1C | 0.4 | ? | 0.5 | / | / | 0.1
COCCCNc1ccn2nc(-c3ccc(Cl)cc3)cc2n1 | 0.1 | 30.2* | 0.2 | 2.2 | 0.6 | -0.4
CC(C)c1ccc(NC(=S)NCc2ccc3c(c2)OCO3)cc1 | 0.2 | -8.5 | / | / | / | 0.3
COc1ccc(S(=O)(=O)N[C@H]2CC[C@H](CC(=O)NCCc3ccncc3)O[C@H]2CO)cc1 | -0.1 | 23.3* | -1.6 | -2.6 | 3.8 | 0.1
COC(=O)c1c(-c2ccc(SC)cc2)sc2ccccc12 | 0.2 | 74.3* | 0.3 | 6.5 | 6.6 | 0.1
CC(C)NC(=O)N(C)C[C@H]1Oc2ccc(NC(=O)C3CCCCC3)cc2CC(=O)N([C@H](C)CO)C[C@H]1C | 0.3 | 2.4 | 0.0 | 4.7 | 2.9 | 0.0
CC(C)c1ccc(/C=N/NC(=O)c2cc(-c3cccc([N+](=O)[O-])c3)n[nH]2)cc1 | 0.2 | 33.8* | / | / | 0.1 | -0.1
O=C1CN(S(=O)(=O)Cc2ccccc2)C[C@@H]2[C@@H](c3ccc(C#Cc4cccnc4)cc3)[C@@H](CO)N12 | 0.0 | 8.8 | 0.1 | / | / | /
O=C(Nc1ccccc1N1CCCC1)C1=COCCO1 | 0.1 | -2.1 | / | -0.3 | -3.4 | -0.1
COc1ccc(-c2cc(=O)oc3cc(O)ccc23)cc1 | 0.0 | -1.1 | 0.2 | / | / | -0.3
O=C(c1ccc(NS(=O)(=O)c2ccc(F)cc2)cc1)N1CCCCC1 | -0.7 | 0.7 | -1.6 | / | / | -0.4
Cc1c(C(=O)Nc2ccc(Cl)cn2)oc2ccccc12 | / | / | / | 85.6* | -2.6 | /
O=C(Nc1nc(-c2cc3ccccc3o2)cs1)c1ccc(S(=O)(=O)N2CCCC2)cc1 | 0.0 | -2.4 | -0.1 | 18.2 | -1.1 | 42.9*
COc1cccc(-c2ccc3c(c2)[C@H]2[C@H](CCN2C(=O)NC2CCCCC2)[C@H](CO)N3C)c1 | 0.1 | -3.1 | 0.4 | / | / | /
O=[N+]([O-])c1ccccc1S(=O)c1ccccc1[N+](=O)[O-] | 0.4 | 32.4* | 0.0 | / | / | -0.1
